# pIC50: −log10 of the molar value. Calls of active or inactive are those of the source. The rule behind the calls is not given here.
# Experiments:
# Pyruvate kinase PKM [1] = target: T1, Pyruvate kinase PKM (Homo sapiens, UniProt P14618); assay: Activation of human recombinant His-tagged PKM2 expressed in Escherichia coli using PEP as substrate measured at 30 sec between 3 and 6 mins in presence of […] by fluorescent pyruvate kinase-lactate dehydrogenase coupled assay
# Summary of the method: (§1)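 Pyruvate kinase activity read by fluorescent pyruvate kinase–lactate dehydrogenase coupled assay; AC50 and maximal activation are means of at least two determinations.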
# Target sequence in this assay (P14618 whole entry): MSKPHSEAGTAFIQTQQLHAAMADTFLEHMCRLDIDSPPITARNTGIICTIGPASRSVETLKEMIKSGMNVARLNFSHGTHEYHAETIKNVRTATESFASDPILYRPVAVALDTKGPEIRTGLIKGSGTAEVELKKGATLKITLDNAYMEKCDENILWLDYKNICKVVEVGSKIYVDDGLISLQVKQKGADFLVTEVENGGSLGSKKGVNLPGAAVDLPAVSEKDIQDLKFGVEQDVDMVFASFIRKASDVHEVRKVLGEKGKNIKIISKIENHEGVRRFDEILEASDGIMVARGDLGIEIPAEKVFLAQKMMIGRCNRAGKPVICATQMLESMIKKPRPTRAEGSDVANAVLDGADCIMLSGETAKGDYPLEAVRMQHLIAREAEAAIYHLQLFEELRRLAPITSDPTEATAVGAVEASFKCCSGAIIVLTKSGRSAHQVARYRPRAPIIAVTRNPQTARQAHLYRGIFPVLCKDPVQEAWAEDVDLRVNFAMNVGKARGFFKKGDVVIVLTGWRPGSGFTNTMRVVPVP
# Pyruvate kinase PKM [2] = target: T1, Pyruvate kinase PKM; assay: Activation of human recombinant His-tagged PKM2 expressed in Escherichia coli assessed as maximal activity using PEP as substrate measured at 30 sec between 3 and 6 mins in presence of […] by fluorescent pyruvate kinase-lactate dehydrogenase coupled assay relative to control; summary of the method: as §1
# Target sequence in this assay (P14618 2-531 limits assumed): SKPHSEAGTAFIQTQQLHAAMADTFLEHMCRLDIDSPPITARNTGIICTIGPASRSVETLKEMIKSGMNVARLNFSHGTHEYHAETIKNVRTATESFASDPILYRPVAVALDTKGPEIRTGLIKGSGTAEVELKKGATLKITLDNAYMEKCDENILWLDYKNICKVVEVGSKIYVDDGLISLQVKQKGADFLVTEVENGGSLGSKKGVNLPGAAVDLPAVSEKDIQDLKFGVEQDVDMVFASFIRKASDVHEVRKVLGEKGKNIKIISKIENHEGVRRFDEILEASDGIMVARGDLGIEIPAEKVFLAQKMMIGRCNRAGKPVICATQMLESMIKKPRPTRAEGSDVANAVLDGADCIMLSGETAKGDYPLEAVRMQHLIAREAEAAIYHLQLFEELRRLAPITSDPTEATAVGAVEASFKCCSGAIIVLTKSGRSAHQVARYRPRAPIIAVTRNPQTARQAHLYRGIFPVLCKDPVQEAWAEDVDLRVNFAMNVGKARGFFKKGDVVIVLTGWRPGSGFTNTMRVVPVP
# NCI-H1299 = assay: Antiproliferative activity against human H1299 cells assessed as reduction in cell growth incubated for 72 hrs by CellTiter-Glo assay; type: functional, cell-based; conditions: NCI-H1299, 72 h
# Summary of the method: (§2)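 Cells (H1299 in RPMI 1640; HCT116 and A375 in DMEM; 10% FBS, 37 °C, 5% CO2) plated at 2000 per well, left 24 h, then exposed to ten concentrations or DMSO for 72 h. CellTiter-Glo added, 30 min at room temperature in dark, luminescence read. IC50 fitted from triplicate experiments.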
# HCT-116 = assay: Antiproliferative activity against human HCT116 cells assessed as reduction in cell growth incubated for 72 hrs by CellTiter-Glo assay; type: functional, cell-based; conditions: HCT-116, 72 h; summary of the method: as §2
# A-375 = assay: Antiproliferative activity against human A375 cells assessed as reduction in cell growth incubated for 72 hrs by CellTiter-Glo assay; type: functional, cell-based; conditions: A-375, 72 h; summary of the method: as §2
compound,measurement,setting,value
O=C(CCSC(=S)NCc1cccnc1)c1c[nH]c2nc(Cl)ccc12,AC50,Pyruvate kinase PKM [1],Not Active
same,%max,Pyruvate kinase PKM [2],inactive
O=C(CCSC(=S)NCc1cccnc1)c1cn(C2CC2)c2ncccc12,AC50,Pyruvate kinase PKM [1]; read-out: AC50,4.56 µM
same,%max,Pyruvate kinase PKM [2],42%
same,pIC50,NCI-H1299,5.02
same,pIC50,HCT-116,6.08
same,pIC50,A-375,6.68
Cn1cc(C(=O)CCSC(=S)NCc2cccnc2)c2cccnc21,AC50,Pyruvate kinase PKM [1]; read-out: AC50,4.35 µM
same,%max,Pyruvate kinase PKM [2],114%
same,pIC50,NCI-H1299,5.68
same,pIC50,HCT-116,6.03
same,pIC50,A-375,6.54
O=C(CCSC(=S)NCc1cccnc1)c1c(-c2ccccc2)nn2ncccc12,AC50,Pyruvate kinase PKM [1]; read-out: AC50,0.45 µM
same,%max,Pyruvate kinase PKM [2],148%
same,pIC50,NCI-H1299,< 5.00
same,pIC50,HCT-116,5.04
same,pIC50,A-375,5.56
O=C(CCSC(=S)NCc1cccnc1)c1cn(C2CCC2)c2ncccc12,AC50,Pyruvate kinase PKM [1]; read-out: AC50,3.93 µM
same,%max,Pyruvate kinase PKM [2],93%
same,pIC50,NCI-H1299,5.38
same,pIC50,HCT-116,5.45
same,pIC50,A-375,5.87
O=C(CCSC(=S)NCc1cccnc1)c1cn(-c2ccccc2)c2ncccc12,AC50,Pyruvate kinase PKM [1]; read-out: AC50,2.5 µM
same,%max,Pyruvate kinase PKM [2],77%
same,pIC50,NCI-H1299,5.00
same,pIC50,HCT-116,5.27
same,pIC50,A-375,5.41
O=C(CCSC(=S)NCc1cccnc1)c1cnn2ccccc12,AC50,Pyruvate kinase PKM [1]; read-out: AC50,> 20 µM
same,%max,Pyruvate kinase PKM [2],23%
O=C(CCSC(=S)NCc1cccnc1)c1c[nH]c2nccc(Br)c12,AC50,Pyruvate kinase PKM [1]; read-out: AC50,0.61 µM
same,%max,Pyruvate kinase PKM [2],83%
same,pIC50,NCI-H1299,< 5.00
same,pIC50,HCT-116,5.31
same,pIC50,A-375,5.70
O=C(CCSC(=S)NCc1cccnc1)c1c[nH]c2ncc(-c3ccc(Cl)cc3)cc12,AC50,Pyruvate kinase PKM [1]; read-out: AC50,> 20 µM
same,%max,Pyruvate kinase PKM [2],inactive
